# ChEMBL document CHEMBL1123964, “Potent, long-acting luteinizing hormone-releasing hormone antagonists containing new synthetic amino acids: N,N'-dialkyl-D-homoarginines” (J Med Chem, 1988)
# Square brackets hold non-standard residues; d marks the D form. Peptide text beside a SMILES is read from it. d(hArg(Et2)) = CCN=C(NCC)NCCCC[C@@H](N)C(=O)O; dPhe(4-Cl) = N[C@H](Cc1ccc(Cl)cc1)C(=O)O; d2Nal = N[C@H](Cc1ccc2ccccc2c1)C(=O)O
# Tests used:
# [1] = target: T1, Gonadotropin-releasing hormone receptor (Rattus norvegicus) (UniProt P30969); assay: Antiovulatory activity on proestrus was measured by administering as a solution in 50% propylene glycol / 0.9% saline in rat; type: functional
# T1 sequence (whole entry): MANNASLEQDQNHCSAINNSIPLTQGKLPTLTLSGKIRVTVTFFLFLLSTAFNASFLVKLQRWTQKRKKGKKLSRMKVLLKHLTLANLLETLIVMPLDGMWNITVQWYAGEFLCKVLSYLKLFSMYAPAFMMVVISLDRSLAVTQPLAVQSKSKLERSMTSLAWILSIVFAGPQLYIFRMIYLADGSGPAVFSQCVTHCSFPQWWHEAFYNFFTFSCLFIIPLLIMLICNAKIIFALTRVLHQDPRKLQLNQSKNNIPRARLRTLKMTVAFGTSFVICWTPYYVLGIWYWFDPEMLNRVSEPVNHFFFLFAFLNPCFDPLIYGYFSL
# [2] = target: T1, Gonadotropin-releasing hormone receptor (Rattus norvegicus); assay: Antiovulatory activity on diestrus II following administration as a solution in corn oil (24h earlier) in rat.; type: functional, organism-based
# In short: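 Female rats with at least two normal 4-day cycles before the test cycle were selected. They received the analogue sc in corn oil at noon on diestrus II, 24 h before the proestrus dosing time. On the morning of expected estrus the oviducts were examined under a dissecting microscope, and freshly ovulated eggs were counted. ED50 was taken from percent ovulating versus log-dose, with 10 rats per dose group and usually three or more dose groups.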
ED50 (ug injection-1) [1],ED50 (ug injection-1) [2],SMILES
7.5,–,CCCNC(=NCCCC[C@@H](NC(=O)[C@H](Cc1ccc(O)cc1)NC(=O)[C@H](CO)NC(=O)[C@@H](Cc1ccc2ccccc2c1)NC(=O)[C@@H](Cc1ccc(F)cc1)NC(=O)[C@@H](Cc1ccc2ccccc2c1)NC(C)=O)C(=O)N[C@@H](CC(C)C)C(=O)N[C@@H](CCCN=C(N)N)C(=O)N1CCC[C@H]1C(=O)NCC(N)=O)NCCC
0.75,8,CCNC(=NCCCC[C@@H](NC(=O)[C@H](Cc1ccc(O)cc1)NC(=O)[C@H](CO)NC(=O)[C@@H](Cc1c[nH]c2ccccc12)NC(=O)[C@@H](Cc1ccc(Cl)cc1)NC(=O)[C@@H](Cc1ccc2ccccc2c1)NC(C)=O)C(=O)N[C@@H](Cc1ccccc1)C(=O)N[C@@H](CCCN=C(N)N)C(=O)N1CCC[C@H]1C(=O)N[C@H](C)C(N)=O)NCC (Ac-[d2Nal][dPhe(4-Cl)][dW]SY[d(hArg(Et2))]FRP[dA]-NH2)
16,> 16,CC(=O)N[C@H](Cc1ccc(Cl)cc1)C(=O)N[C@H](Cc1ccc(Cl)cc1)C(=O)N[C@H](Cc1c[nH]c2ccccc12)C(=O)N[C@@H](CO)C(=O)N[C@@H](Cc1ccc(O)cc1)C(=O)N[C@H](CCCCN=C(NC(C)C)NC(C)C)C(=O)N[C@@H](CC(C)C)C(=O)N[C@@H](CCCN=C(N)N)C(=O)N1CCC[C@H]1C(=O)N[C@H](C)C(N)=O
2.4,> 16,CCNC(=O)[C@@H]1CCCN1C(=O)[C@H](CCCN=C(N)N)NC(=O)[C@H](CC(C)C)NC(=O)[C@@H](CCCCN=C(NCC)NCC)NC(=O)[C@H](Cc1ccc(O)cc1)NC(=O)[C@H](CO)NC(=O)[C@@H](Cc1c[nH]c2ccccc12)NC(=O)[C@@H](Cc1ccc(Cl)cc1)NC(=O)[C@@H](Cc1ccc2ccccc2c1)NC(C)=O
> 16,–,CCCCCCNC(=NCCCC[C@@H](NC(=O)[C@H](Cc1ccc(O)cc1)NC(=O)[C@H](CCCN)NC(=O)[C@@H](Cc1c[nH]c2ccccc12)NC(=O)[C@@H](Cc1ccc(Cl)cc1)NC(=O)[C@@H](Cc1ccc(Cl)cc1)NC(C)=O)C(=O)N[C@@H](CC(C)C)C(=O)N[C@@H](CCCN=C(N)N)C(=O)N1CCC[C@H]1C(=O)N[C@H](C)C(N)=O)NCCCCCC
0.7,–,CCNC(=NCCCC[C@@H](NC(=O)[C@H](Cc1ccc(O)cc1)NC(=O)[C@H](CO)NC(=O)[C@@H](Cc1cccnc1)NC(=O)[C@@H](Cc1ccc(F)cc1)NC(=O)[C@@H](Cc1ccc2ccccc2c1)NC(C)=O)C(=O)N[C@@H](CC(C)C)C(=O)N[C@@H](CCCN=C(N)N)C(=O)N1CCC[C@H]1C(=O)N[C@H](C)C(N)=O)NCC
1.2,–,CCNC(=NCCCC[C@@H](NC(=O)[C@H](Cc1ccc(O)cc1)NC(=O)[C@H](CO)NC(=O)[C@@H](Cc1c[nH]c2ccccc12)NC(=O)[C@@H](Cc1ccc(Cl)cc1)NC(=O)[C@@H](Cc1ccc2ccccc2c1)NC(C)=O)C(=O)N[C@@H](Cc1c[nH]c2ccccc12)C(=O)N[C@@H](CCCN=C(N)N)C(=O)N1CCC[C@H]1C(=O)N[C@H](C)C(N)=O)NCC
0.4,–,CCNC(=NCCCC[C@@H](NC(=O)[C@H](Cc1ccc(O)cc1)NC(=O)[C@H](CO)NC(=O)[C@@H](Cc1c[nH]c2ccccc12)NC(=O)[C@@H](Cc1ccc(F)cc1)NC(=O)[C@@H](Cc1ccc2ccccc2c1)NC(C)=O)C(=O)N[C@@H](CC(C)C)C(=O)N[C@@H](CCCN=C(N)N)C(=O)N1CCC[C@H]1C(=O)N[C@H](C)C(N)=O)NCC
> 16,–,CCNC(=NCCCC[C@H](NC(=O)[C@H](CO)NC(=O)[C@@H](Cc1c[nH]c2ccccc12)NC(=O)[C@@H](Cc1ccc(Cl)cc1)NC(=O)[C@@H](CCCCN=C(NCC)NCC)NC(C)=O)C(=O)N[C@H](Cc1ccc(O)cc1)C(=O)N[C@@H](Cc1c[nH]c2ccccc12)C(=O)N[C@@H](CCCN=C(N)N)C(=O)N1CCC[C@H]1C(=O)N[C@H](C)C(N)=O)NCC
1.7,–,CCNC(=NCCCC[C@@H](NC(=O)[C@H](Cc1ccc(O)cc1)NC(=O)[C@H](CO)NC(=O)[C@@H](Cc1ccncc1)NC(=O)[C@@H](Cc1ccc(Cl)cc1)NC(=O)[C@@H](Cc1ccc2ccccc2c1)NC(C)=O)C(=O)N[C@@H](CC(C)C)C(=O)N[C@@H](CCCN=C(N)N)C(=O)N1CCC[C@H]1C(=O)N[C@H](C)C(N)=O)NCC
> 2,–,CC/N=C(\NCCCC[C@@H](NC(=O)[C@H](Cc1ccc(O)cc1)NC(=O)[C@H](CO)NC(=O)[C@@H](Cc1c[nH]c2ccccc12)NC(=O)[C@@H](Cc1ccc(Cl)cc1)NC(=O)[C@@H](Cc1ccc(Cl)cc1)NC(C)=O)C(=O)N[C@@H](CC(C)C)C(=O)N[C@@H](CCCN=C(N)N)C(=O)N1CCC[C@H]1C(=O)NCC(N)=O)NCCCN(C)C
8,–,CCNC(=NCCCC[C@@H](NC(C)=O)C(=O)N[C@H](Cc1ccc(Cl)cc1)C(=O)N[C@H](Cc1c[nH]c2ccccc12)C(=O)N[C@@H](CO)C(=O)N[C@@H](Cc1ccc(O)cc1)C(=O)N[C@H](Cc1ccc2ccccc2c1)C(=O)N[C@@H](CC(C)C)C(=O)N[C@@H](CCCN=C(N)N)C(=O)N1CCC[C@H]1C(=O)N[C@H](C)C(N)=O)NCC
5.5,–,CCNC(=NCCCC[C@@H](NC(=O)[C@H](Cc1ccc(O)cc1)NC(=O)[C@H](CO)NC(=O)[C@@H](Cc1ccc2ccccc2c1)NC(=O)[C@@H](Cc1ccc(Cl)cc1)NC(=O)[C@@H](Cc1c[nH]c2ccccc12)NC(C)=O)C(=O)N[C@@H](CC(C)C)C(=O)N[C@@H](CCCN=C(N)N)C(=O)N1CCC[C@H]1C(=O)N[C@H](C)C(N)=O)NCC
1.7,–,CCNC(=NCCCC[C@H](NC(=O)[C@H](CO)NC(=O)[C@@H](Cc1c[nH]c2ccccc12)NC(=O)[C@@H](Cc1ccc(Cl)cc1)NC(=O)[C@@H](Cc1ccc2ccccc2c1)NC(C)=O)C(=O)N[C@H](Cc1ccc(O)cc1)C(=O)N[C@@H](CC(C)C)C(=O)N[C@@H](CCCN=C(N)N)C(=O)N1CCC[C@H]1C(=O)N[C@H](C)C(N)=O)NCC
11.5,–,CCNC(=NCCCC[C@H](NC(=O)[C@H](CO)NC(=O)[C@@H](Cc1c[nH]c2ccccc12)NC(=O)[C@@H](Cc1ccc(Cl)cc1)NC(=O)[C@@H](Cc1ccc2ccccc2c1)NC(C)=O)C(=O)N[C@H](Cc1ccc(O)cc1)C(=O)N[C@@H](Cc1c[nH]c2ccccc12)C(=O)N[C@@H](CCCN=C(N)N)C(=O)N1CCC[C@H]1C(=O)N[C@H](C)C(N)=O)NCC
16,–,CCCCCCNC(=NCCCC[C@@H](NC(=O)[C@H](Cc1ccc(O)cc1)NC(=O)[C@H](CO)NC(=O)[C@@H](Cc1c[nH]c2ccccc12)NC(=O)[C@@H](Cc1ccc(F)cc1)NC(=O)[C@@H](CO)NC(C)=O)C(=O)N[C@@H](CC(C)C)C(=O)N[C@@H](CCCN=C(N)N)C(=O)N1CCC[C@H]1C(=O)NCC(N)=O)NCCCCCC
> 2,–,CCNC(=NCCCC[C@@H](NC(=O)[C@H](Cc1ccc(O)cc1)NC(=O)[C@H](CO)NC(=O)[C@@H](Cc1c[nH]c2ccccc12)NC(=O)[C@@H](Cc1ccc(F)cc1)NC(=O)[C@@H](Cc1ccc2ccccc2c1)NC(C)=O)C(=O)N[C@@H](CC(C)C)C(=O)N[C@@H](CCCN=C(N)N)C(=O)N1CCC[C@H]1C(=O)NCC(N)=O)NCCCN(C)C
1.6,–,CCNC(=NCCCC[C@H](NC(=O)[C@H](CO)NC(=O)[C@@H](Cc1c[nH]c2ccccc12)NC(=O)[C@@H](Cc1ccc(Cl)cc1)NC(=O)[C@@H](Cc1ccc2ccccc2c1)NC(C)=O)C(=O)N[C@H](Cc1ccc2ccccc2c1)C(=O)N[C@@H](CC(C)C)C(=O)N[C@@H](CCCN=C(N)N)C(=O)N1CCC[C@H]1C(=O)N[C@H](C)C(N)=O)NCC
